Screens: PubChem, The Scripps Research Institute Molecular Screening Center
In the library only some 1.8% were active in any assay of this set; here they are far more common.
M5 ag – human M5 muscarinic receptor agonists, primary screen, CHO-K1 cells, Fluo-8 calcium fluorescence | activation, % at 3 µM | 360,000 tested, 0.19% active | CHO-K1 hM5 cells; 0% DMSO wells, 100% maximal acetylcholine response | Muscarinic acetylcholine receptor M5 (Homo sapiens), P08912;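 active = activation above the run's mean over test compounds plus 3 SD, cut at about 23% in these data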;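 note: signal is peak over basal fluorescence ratio across the kinetic read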
Target sequence (P08912 whole entry, looked up): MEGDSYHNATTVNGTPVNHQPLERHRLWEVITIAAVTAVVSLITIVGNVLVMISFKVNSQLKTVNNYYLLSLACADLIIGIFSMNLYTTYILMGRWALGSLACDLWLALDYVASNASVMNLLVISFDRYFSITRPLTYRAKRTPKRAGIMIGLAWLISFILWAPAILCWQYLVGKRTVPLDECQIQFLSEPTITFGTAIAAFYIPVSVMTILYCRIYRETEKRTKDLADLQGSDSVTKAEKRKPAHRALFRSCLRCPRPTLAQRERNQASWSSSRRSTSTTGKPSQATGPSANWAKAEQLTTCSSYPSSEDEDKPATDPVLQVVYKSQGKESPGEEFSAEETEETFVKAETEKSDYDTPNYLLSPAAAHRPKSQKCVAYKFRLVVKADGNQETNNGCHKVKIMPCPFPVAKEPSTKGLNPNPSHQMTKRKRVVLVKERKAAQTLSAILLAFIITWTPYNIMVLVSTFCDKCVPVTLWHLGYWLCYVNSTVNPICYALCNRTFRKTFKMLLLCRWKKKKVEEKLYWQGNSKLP
M4 antag – human M4 muscarinic receptor antagonists, primary screen, CHO cells, Fluo-8 calcium fluorescence; Muscarinic acetylcholine receptor M4 (Homo sapiens), P08173; inhibition, % at 3 µM; CHO-hM4 cells, ACh EC80; 360,000 tested, 0.73% active;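 active = inhibition above its plate's cutoff, the mean inhibition of sample wells plus 3 SD, cut at about 27% in these data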;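 note: 0% = acetylcholine EC80 with DMSO and 100% = DMSO without agonist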
M4 PAM – human M4 muscarinic receptor positive allosteric modulators, primary screen, CHO-K1 cells, Fluo-8 calcium fluorescence; Muscarinic acetylcholine receptor M4 (Homo sapiens), P08173; CHO-K1 hM4/Gqi5, ACh EC20; 0% = ACh EC20, 100% = maximal ACh; activation, % at 3 µM; 360,000 tested, 0.4% active; AID 624126, 2012;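 active = activation above its plate's cutoff, the mean activation of sample wells plus 3 SD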
CHRM5 PAM – human M5 muscarinic receptor positive allosteric modulators, primary screen, CHO-K1 cells, Fluo-8 calcium fluorescence | Muscarinic acetylcholine receptor M5 (Homo sapiens), P08912 | CHO-K1 hM5, ACh EC20 PAM; 0% = ACh EC20, 100% = ACh EC100 | activation, % at 3 µM | 360,000 tested, 0.3% active;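 active = activation above the run cutoff, the mean activation of all test compounds plus 3 SD, cut at about 18% in these data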
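System: CHO-K1 cell line with stable human muscarinic M5 receptor expression | Also added: EC20 acetylcholine as agonist stimulus | Compound: One concentration, 3 µM final (nominal) | Timing: Fluo-8 loading 80 min at 37 °C plus 30 min room temperature | Measured by: Fluo-8 calcium dye fluorescence, kinetic read | Read-out basis: % activation, ACh-normalized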
M4 ag – human M4 muscarinic receptor agonists, primary screen, CHO-K1 cells, Fluo-8 calcium fluorescence; Muscarinic acetylcholine receptor M4 (Homo sapiens), P08173; CHO-K1 hM4/Gqi5; vehicle 0%, full acetylcholine response 100%; 360,000 tested, 0.14% active; AID 624127, 2012; activation, % at 3 µM;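 active = activation above the run mean over all test wells plus 3 SD, cut at about 32% in these data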;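 note: peak over basal fluorescence ratio per well then scaled between controls; 0% = DMSO wells and 100% = acetylcholine at EC100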
M5 antag – human M5 muscarinic receptor antagonists, primary screen, CHO cells, Fluo-8 calcium fluorescence; Muscarinic acetylcholine receptor M5 (Homo sapiens), P08912; CHO-hM5 cells, ACh EC80; inhibition, % at 3 µM; 360,000 tested, 0.59% active; AID 624040, 2012;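 active = inhibition above a per-plate cutoff, the mean of that plate's test compounds plus 3 SD, cut at about 27% in these data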;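 note: 0% = acetylcholine EC80 with DMSO and 100% = DMSO without agonist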
An asterisk follows results filed as active.

SMILES | M5 ag | M4 antag | M4 PAM | CHRM5 PAM | M4 ag | M5 antag
CCNc1nc(NC(C)C)nc(N(C)C#N)n1 | 2 | 5 | 6 | 5 | 0 | 0
CC1CC1c1ccc(/C=C(\C#N)C(=O)Nc2cc(Cl)ccc2Cl)o1 (stereo unspecified) | 1 | -6 | 21* | 9 | 1 | -4
OC[C@@H]1CN(Cc2ccc(F)cc2)C[C@H](n2cnc3c(NCc4ccncc4)ncnc32)O1 | 1 | -15 | 4 | -1 | 4 | 2
CSc1ccc(CN2CCN(C3CCCC3)C(CCO)C2)cc1 (stereo unspecified) | -15 | 57* | -27 | -1 | 2 | 0
COc1ccc2c(=O)c3c(=O)n(-c4ccccc4)c(-c4ccc(C)cc4)nc3oc2c1 | 8 | 2 | -4 | 12 | 0 | -5
CCC1CCCCN1C(=O)c1cc(S(=O)(=O)N2CCOCC2)ccc1C (stereo unspecified) | 0 | -1 | -1 | -6 | 0 | 8
COc1ccc(NS(=O)(=O)c2ccc(NC(=S)NCC3CCCO3)cc2)cc1 (stereo unspecified) | 3 | 7 | -8 | -9 | 12 | 27*
CC(SCC(=O)Nc1ccc(F)cc1)c1nc2ccccc2c(=O)[nH]1 (stereo unspecified) | 0 | -11 | 11 | 22* | 2 | -14
Nc1ncnc2nn(C3OC(CO)C(O)C3O)nc12 (stereo unspecified) | 0 | -16 | 5 | 0 | 0 | -6
CCN(CC)CC(O)CN1c2ccccc2Sc2ccccc21 (stereo unspecified) | -6 | 15 | -18 | -18 | 5 | 39*
COC(=O)c1c(Sc2ccccc2)c2ccccc2n1C | 58* | -4 | -6 | -19 | -1 | 24
Cn1nc(C(=O)NCc2ccco2)c2ccccc2c1=O | -1 | -2 | 23* | -3 | 2 | 3
CN(CC(=O)N1CCN(C2CCCCC2)CC1)S(=O)(=O)c1cccc2nsnc12 | 0 | 29* | 1 | -2 | 2 | 2
O=C(CCC(=O)N1CCN(c2ccc(Cl)c(Cl)c2)CC1)c1ccccc1 | 3 | 17 | -9 | -15 | 11 | 27*
Cc1ccccc1C(=O)NNc1ncnc2c1cnn2C | 2 | 13 | -15 | -8 | 0 | 17
CCN(CC)c1ccc2cc(C(C)=O)c(=O)oc2c1 | 0 | 5 | -4 | -1 | 4 | 5
COc1cccc(NC(=O)c2ccccc2Oc2ccccc2)c1 | -4 | -1 | -6 | -1 | -2 | 7
CCc1ccc(NC(=O)c2nc(S(=O)(=O)Cc3ccccc3)ncc2Cl)cc1 | -6 | 68* | -12 | -8 | 3 | 20
NS(=O)(=O)c1ccc(CCNCc2cc(Br)ccc2OCc2ccccc2F)cc1 | 0 | 28* | -16 | -20 | 30 | 28*
C/C(=N/NC(=O)C1CC1(c1ccccc1)c1ccccc1)c1ccco1 (stereo unspecified) | 0 | 9 | -4 | -1 | -1 | 2
Cc1c(CCOC(=O)C23CC4CC(CC(C4)C2)C3)sc[n+]1Cc1ccccc1 | -7 | 25 | -14 | -18 | 2 | 18
NC(=O)c1ccsc1NC(=O)COC(=O)/C=C/c1ccccc1 | 7 | 22 | -16 | -30 | 27 | 23
C[C@@H]1CN(Cc2nc(-c3cccs3)no2)C[C@H](C)O1 | -1 | 27* | 4 | -10 | 1 | 11
COC(=O)C1=C(C)NC(C)=C(C(=O)OC)C1c1ccc(NC(C)=O)cc1 | 44* | 2 | 10 | -16 | 2 | 14
O=C(c1ccc(F)cc1)N1CCN2C(=O)c3ccccc3C12c1ccccc1 (stereo unspecified) | -15 | 6 | -24 | -35 | 18 | 34*
SMILES | M5 ag | M4 antag | M4 PAM | CHRM5 PAM | M4 ag | M5 antag
CC(C)(C)c1ccc(OCC(O)CS(=O)(=O)c2ccccn2)cc1 (stereo unspecified) | 3 | -11 | 3 | -2 | 13 | -8
C[C@@H]1CC=C[C@H]2[C@H]1C(=O)N(Cc1ccccc1)[C@H]2c1ccc2ccccc2c1 | 4 | -2 | -4 | 1 | 0 | 5
CN1CCc2nc3ccc(Cl)cc3c(-c3ccccc3Cl)c2C1 | -8 | 70* | -17 | -18 | 0 | 66*
O=C(NC1CCN(Cc2ccccc2)CC1)C1COc2ccccc2O1 (stereo unspecified) | -13 | 18 | -14 | -43 | 2 | 64*
Cc1cc(N2CCN(C)CC2)nc2ccc(NC(=O)CCC(=O)NCCc3ccc(Cl)cc3)cc12 | -4 | -9 | 8 | -2 | 0 | 5
COc1cc(C(=O)COC(=O)c2cc([N+](=O)[O-])ccc2N2CCOCC2)ccc1OC(F)F | -6 | 28* | -4 | -9 | 2 | 7
Cc1ccc(S(=O)(=O)NCC(=O)OCC(=O)N2CC(C)OC(C)C2)cc1 (stereo unspecified) | 1 | -11 | 2 | 8 | 0 | -1
COc1ccc(NC(=O)CSCC(=O)Nc2nnc(C)s2)cc1 | 0 | -4 | 4 | 1 | 0 | 6
CCN(CC)c1ccc(/C=C2/C(=O)c3ccc(C(=O)O)cc3C2=O)cc1 | 33* | 33* | -12 | -17 | 20 | 18
CCCCS(=O)(=O)c1sc2nc(C)cc(C)c2c1N | 7 | -2 | 6 | 21* | 2 | -11
Cc1cccc(NC2=C(C#N)C(=O)NC3(CCCC3)S2)c1 | 1 | -26 | 15* | 2 | 0 | -9
O=C(c1cc(COc2cccc3cccnc23)on1)N1CCC[C@H]1CO | 1 | 6 | -2 | -2 | 1 | 14
COc1ccc(C)cc1S(=O)(=O)N1CCCC(N2CCN(c3ccccc3)CC2)C1 (stereo unspecified) | 1 | 2 | 4 | -5 | 3 | 7
Cc1ccc(N2C(=O)CSC2c2c(F)cccc2Cl)cc1 (stereo unspecified) | -7 | 86* | -30 | -17 | -4 | 68*
Cc1ccc(-c2c[n+](CC(=O)Nc3c(C)cccc3C)c3n2CCC3)cc1 | -1 | 2 | -9 | 16 | 0 | -15
Cc1cccc(C)c1NC(=O)COC(=O)CCc1c[nH]c2ccccc12 | 2 | -2 | 3 | -6 | 2 | 3
